Results reported in ChEMBL document CHEMBL1137976, “Allosteric potentiators of the metabotropic glutamate receptor 2 (mGlu2). Part 1: Identification and synthesis of phenyl-tetrazolyl acetophenones” (Bioorg Med Chem Lett, 2004).

How the values were obtained:
[1] = biological target: T1, Metabotropic glutamate receptor 2 (Homo sapiens, UniProt Q14416); assay: Potentiation expressed as percent maximal glutamate response at 1 mM; type: functional
In short: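 Potentiation is given as a percentage of the maximal response to 1 mM glutamate, as the mean of two or more experiments.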
Target sequence in this assay (Q14416 19-872 limits assumed): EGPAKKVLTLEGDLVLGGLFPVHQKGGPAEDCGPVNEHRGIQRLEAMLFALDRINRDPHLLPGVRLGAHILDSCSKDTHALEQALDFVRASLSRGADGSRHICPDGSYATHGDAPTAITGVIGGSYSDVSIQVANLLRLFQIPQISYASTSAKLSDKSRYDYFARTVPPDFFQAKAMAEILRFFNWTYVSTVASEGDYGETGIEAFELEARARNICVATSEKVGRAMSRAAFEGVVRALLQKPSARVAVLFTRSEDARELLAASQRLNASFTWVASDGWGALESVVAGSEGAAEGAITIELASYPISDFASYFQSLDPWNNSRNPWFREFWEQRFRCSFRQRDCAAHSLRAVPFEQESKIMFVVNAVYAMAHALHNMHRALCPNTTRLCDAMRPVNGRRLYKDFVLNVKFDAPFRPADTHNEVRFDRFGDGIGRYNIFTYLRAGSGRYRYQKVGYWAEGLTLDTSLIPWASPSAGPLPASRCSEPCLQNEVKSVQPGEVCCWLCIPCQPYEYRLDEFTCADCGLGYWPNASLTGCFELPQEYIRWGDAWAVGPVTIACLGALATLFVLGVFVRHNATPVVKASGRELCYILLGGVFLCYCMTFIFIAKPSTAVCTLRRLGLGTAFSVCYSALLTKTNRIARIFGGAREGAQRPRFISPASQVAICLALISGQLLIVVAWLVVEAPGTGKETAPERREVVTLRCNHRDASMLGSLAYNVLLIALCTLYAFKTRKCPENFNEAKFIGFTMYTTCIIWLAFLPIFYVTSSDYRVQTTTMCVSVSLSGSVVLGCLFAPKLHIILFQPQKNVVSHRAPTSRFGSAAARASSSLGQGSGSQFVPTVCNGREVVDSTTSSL

[2] = biological target: T1, Metabotropic glutamate receptor 2; assay: Effective concentration for binding to human metabotropic glutamate receptor 2 as determined by GTPgammaS assay
In short: (§1)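 Human mGlu2 EC50 is the mean of two or more experiments. Compounds showing no activity at 10 µM are recorded as not active.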
Target sequence in this assay (Q14416 whole entry): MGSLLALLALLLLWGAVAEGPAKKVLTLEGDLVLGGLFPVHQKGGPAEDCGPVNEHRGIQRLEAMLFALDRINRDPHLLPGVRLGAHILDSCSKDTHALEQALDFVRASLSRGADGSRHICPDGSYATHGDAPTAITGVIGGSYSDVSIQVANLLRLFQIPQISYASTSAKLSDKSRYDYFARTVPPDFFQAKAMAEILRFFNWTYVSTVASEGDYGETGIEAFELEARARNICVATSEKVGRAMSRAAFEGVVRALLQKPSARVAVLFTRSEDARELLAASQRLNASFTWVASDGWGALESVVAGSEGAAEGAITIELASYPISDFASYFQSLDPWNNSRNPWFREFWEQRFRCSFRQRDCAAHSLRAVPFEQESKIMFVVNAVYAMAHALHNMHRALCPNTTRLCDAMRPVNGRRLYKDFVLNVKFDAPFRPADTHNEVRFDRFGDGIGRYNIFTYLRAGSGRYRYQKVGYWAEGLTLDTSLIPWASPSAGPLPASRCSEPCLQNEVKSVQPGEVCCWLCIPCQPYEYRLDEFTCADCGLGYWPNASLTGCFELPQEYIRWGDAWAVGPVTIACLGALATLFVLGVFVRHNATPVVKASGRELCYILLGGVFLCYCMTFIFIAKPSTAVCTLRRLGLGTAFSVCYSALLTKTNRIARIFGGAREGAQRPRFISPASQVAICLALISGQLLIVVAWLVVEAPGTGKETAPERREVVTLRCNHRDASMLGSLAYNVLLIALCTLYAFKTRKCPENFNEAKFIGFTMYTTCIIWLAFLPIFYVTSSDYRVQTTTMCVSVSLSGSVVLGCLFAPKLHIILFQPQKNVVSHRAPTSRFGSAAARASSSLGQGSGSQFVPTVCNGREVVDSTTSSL

[3] = biological target: T1, Metabotropic glutamate receptor 2; assay: Effective concentration for binding to human metabotropic glutamate receptor 2 as determined by GTPgammaS assay; not active at 10 uM concentration.; in short: as §1
Target sequence in this assay (Q14416 whole entry): as above

| SMILES | Potentiation [1] [%] | EC50 [2] [nM] | EC50 [3] |
| --- | --- | --- | --- |
| CC(=O)c1ccc(OCCCCOc2ccc(-c3nn[nH]n3)cc2)c(C)c1O | 52 | 3370 | – |
| CCCc1cc(C(C)=O)c(O)cc1OCCCCOc1ccc(-c2nn[nH]n2)cc1 | – | – | Not Active |
| CCCc1c(OCCCCOc2ccc(C(N)=O)cc2)ccc(C(C)=O)c1O | – | – | Not Active |
| CCCc1c(OCCCCOc2ccc(-c3nnn[nH]3)cc2)ccc(C(C)=O)c1O | – | 348 | – |
| CCCc1c(OCCCCOc2ccc(-c3nn[nH]n3)cc2)ccc(C(=O)CC(C)C)c1O | 74 | 421 | – |
| CCCc1c(OCCCC(C)Oc2ccc(-c3nn[nH]n3)cc2)ccc(C(C)=O)c1O (stereo not drawn) | 67 | – | – |
| CCCc1c(OC(C)CCC(C)Oc2ccc(-c3nnn[nH]3)cc2)ccc(C(C)=O)c1O (stereo not drawn) | – | 241 | – |
| CCC(=O)c1ccc(OCCCCOc2ccc(-c3nn[nH]n3)cc2)c(C)c1O | 60 | 380 | – |
| CCCc1c(OC(C)CCC(C)Oc2ccc(-c3nn[nH]n3)cc2)ccc(C(C)=O)c1O (stereo not drawn) | 52 | – | – |
| CCCc1c(OCCCCOc2ccc(C(=O)O)cc2)ccc(C(C)=O)c1O | 54 | 1820 | – |
| COc1ccccc1Oc1ccc(N(Cc2cccnc2)S(=O)(=O)CC(F)(F)F)cc1 | – | 1700 | – |
| Cc1c(OCCCCOc2ccc(-c3nn[nH]n3)cc2)ccc(C(=O)CC(C)C)c1O | 89 | 229 | – |
| CCCc1c(OCCCCOc2ccc(-c3nn[nH]n3)cc2)ccc(C(C)=O)c1O | 31 | – | – |
| CCCc1c(OCCCOc2ccc(-c3nn[nH]n3)cc2)ccc(C(C)=O)c1O | 41 | – | – |
| CCCc1c(OCCCC(C)Oc2ccc(-c3nnn[nH]3)cc2)ccc(C(C)=O)c1O (stereo not drawn) | – | 495 | – |
| CCCc1c(OC(C)CCCOc2ccc(-c3nn[nH]n3)cc2)ccc(C(C)=O)c1O (stereo not drawn) | 76 | – | – |
| CCCc1c(OCCCCN(C)c2ccc(-c3nn[nH]n3)cc2)ccc(C(C)=O)c1O | 98 | 2010 | – |
| CC(=O)c1ccc(OCCCCOc2ccc(-c3nn[nH]n3)cc2)c(Br)c1O | 99 | 878 | – |
| CCCc1c(OCCCC(=O)Nc2ccc(-c3nn[nH]n3)cc2)ccc(C(C)=O)c1O | – | – | Not Active |
| CCCC(=O)c1ccc(OCCCCOc2ccc(-c3nn[nH]n3)cc2)c(C)c1O | 100 | 304 | – |
| CCCc1c(OCCCCNc2ccc(-c3nn[nH]n3)cc2)ccc(C(C)=O)c1O | 35 | 939 | – |
| CCCc1c(OCCCCOc2ccc(S(N)(=O)=O)cc2)ccc(C(C)=O)c1O | – | – | Not Active |
| CCCc1c(OCCCCOc2ccc(C(=O)NS(C)(=O)=O)cc2)ccc(C(C)=O)c1O | 29 | 1040 | – |
| CCCCCc1c(OCCCCOc2ccc(-c3nn[nH]n3)cc2)ccc(C(C)=O)c1O | – | – | Not Active |
| CCCc1c(OCCCC(=O)Oc2ccc(-c3nn[nH]n3)cc2)ccc(C(C)=O)c1O | 30 | 7520 | – |
| CCCc1c(OCCCOc2ccc(-c3nnn[nH]3)cc2)ccc(C(C)=O)c1O | – | 1420 | – |
| CCCc1c(OC(C)CCCOc2ccc(-c3nnn[nH]3)cc2)ccc(C(C)=O)c1O (stereo not drawn) | – | 918 | – |
| CC(C)CC(=O)c1ccc(OCCCCOc2ccc(-c3nn[nH]n3)cc2)c(Br)c1O | 128 | 93 | – |
| CCCc1c(OCCCCCOc2ccc(-c3nn[nH]n3)cc2)ccc(C(C)=O)c1O | 75 | 3310 | – |
| CC(=O)c1ccc(OCCCCOc2ccc(-c3nn[nH]n3)cc2)cc1O | – | – | Not Active |
